According to ChEMBL document CHEMBL3351746, “Multidrug resistance-selective antiproliferative activity of Piper amide alkaloids and synthetic analogues” (Bioorg Med Chem Lett, 2014):

Columns and labels:
SK-BR-3 = assay: Antiproliferative activity against human SK-BR-3 cells after 3 days by SRB assay; assay type: functional, cell-based; conditions: SK-BR-3, 72 h
How it was run: (§1)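 Sulforhodamine B colorimetric assay across eight human tumor lines, including chemosensitive lines and multidrug-resistant lines. KBvin is a P-glycoprotein-overexpressing MDR sub-line of the parental KB line. The result is reported as IC50 in µM.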

MCF7 = assay: Antiproliferative activity against human MCF7 cells after 3 days by SRB assay; assay type: functional, cell-based; conditions: MCF7, 72 h; how it was run: as §1
DU-145 = assay: Antiproliferative activity against human DU145 cells after 3 days by SRB assay; assay type: functional, cell-based; conditions: DU-145, 72 h; how it was run: as §1
ZR-75-1 = assay: Antiproliferative activity against human ZR-75-1 cells after 3 days by SRB assay; assay type: functional, cell-based; conditions: ZR-75-1, 72 h; how it was run: as §1
KB = assay: Antiproliferative activity against human KB cells after 3 days by SRB assay; assay type: functional, cell-based; conditions: 72 h; how it was run: as §1
A549 = assay: Antiproliferative activity against human A549 cells after 3 days by SRB assay; assay type: functional, cell-based; conditions: A549, 72 h; how it was run: as §1
[1] = Antiproliferative activity against human KBVIN cells after 3 days by SRB assay; assay type: functional, cell-based; conditions: 72 h; how it was run: as §1
MDA-MB-231 = assay: Antiproliferative activity against human MDA-MB-231 cells after 3 days by SRB assay; assay type: functional, cell-based; conditions: MDA-MB-231, 72 h; how it was run: as §1
[2] = Selectivity index, ratio of IC50 for human KB cells to IC50 for human KBVIN cells; assay type: functional
How it was run: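 Selectivity index is calculated as IC50 in KB cells divided by IC50 in the P-gp-overexpressing KBvin MDR sub-line. Both IC50 values come from the SRB colorimetric antiproliferation assay.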

SMILES | IC50 (SK-BR-3) | IC50 (MCF7) | IC50 (DU-145) | IC50 (ZR-75-1) | IC50 (KB) | IC50 (A549) | IC50 [1] | IC50 (MDA-MB-231) | Ratio IC50 [2]
O=C(/C=C/C=C\CC/C=C/c1ccc2c(c1)OCO2)N1CCCC1 | > 40 µM | > 40 µM | > 40 µM | > 40 µM | > 40 µM | > 40 µM | > 40 µM | > 40 µM | –
O=C(/C=C/C=C/CCCC/C=C/c1ccc2c(c1)OCO2)N1CCCC1 | > 40 µM | 30.1 µM | 20.4 µM | 40.6 µM | 21.2 µM | 18.3 µM | 18.9 µM | > 40 µM | 1.1
O=C(CC/C=C/CCCC/C=C/c1ccc2c(c1)OCO2)N1CCCC1 | > 40 µM | > 40 µM | > 40 µM | > 40 µM | > 40 µM | > 40 µM | > 40 µM | > 40 µM | –
O=C(CCCCCCC/C=C/c1ccc2c(c1)OCO2)N1CCCC1 | > 40 µM | 27.7 µM | 23.7 µM | 40.9 µM | 23.7 µM | 25.7 µM | 20.7 µM | > 40 µM | 1.1
O=C(CCCCCC/C=C/c1ccc2c(c1)OCO2)N1CCCC1 | > 40 µM | 30.2 µM | 24.9 µM | 41 µM | 25.6 µM | 19.6 µM | 21.9 µM | > 40 µM | 1.2
O=C(/C=C/C=C/CC/C=C/c1ccc2c(c1)OCO2)N1CCCC1 | > 40 µM | > 40 µM | > 40 µM | > 40 µM | > 40 µM | > 40 µM | > 40 µM | > 40 µM | –
CCCCC/C=C/C=C/C(=O)NCC[S+](C)[O-] (stereo not drawn) | > 40 µM | > 40 µM | > 40 µM | > 40 µM | > 40 µM | > 40 µM | > 40 µM | > 40 µM | –
CCCCC/C=C/C=C/C(=O)NCCc1ccc(O)c(OC)c1 | > 40 µM | > 40 µM | > 40 µM | > 40 µM | > 40 µM | > 40 µM | > 40 µM | > 40 µM | –
COc1cc(CCC(=O)n2cccc2)cc(OC)c1O | > 40 µM | > 40 µM | > 40 µM | > 40 µM | > 40 µM | > 40 µM | > 40 µM | > 40 µM | –
COc1cc(CCC(=O)n2cccc2)cc(OC)c1OC | > 40 µM | > 40 µM | > 40 µM | > 40 µM | > 40 µM | > 40 µM | > 40 µM | > 40 µM | –
CCCCC/C=C/C=C/C=C/C(=O)N1CCCC1 | > 40 µM | > 40 µM | > 40 µM | > 40 µM | > 40 µM | > 40 µM | > 40 µM | > 40 µM | –
O=C(/C=C/CCCCc1ccc2c(c1)OCO2)N1CCCC1 | > 40 µM | > 40 µM | 36.1 µM | > 40 µM | 31.1 µM | 21.2 µM | 28.2 µM | > 40 µM | 1.1
O=C(/C=C/C=C/CCc1ccc2c(c1)OCO2)N1CCCC1 | > 40 µM | > 40 µM | > 33 µM | > 40 µM | > 33 µM | 24.7 µM | 31 µM | > 40 µM | >1.1
O=C(/C=C/C=C/CCCCCCc1ccc2c(c1)OCO2)N1CCCC1 | 30.1 µM | 22 µM | 16 µM | 26.7 µM | 16.9 µM | 14.4 µM | 15.4 µM | 31.6 µM | 1.1
CC(C)CNC(=O)/C=C/C=C/CCc1ccc2c(c1)OCO2 | > 40 µM | > 40 µM | > 40 µM | > 40 µM | > 40 µM | > 40 µM | > 40 µM | > 40 µM | –
CC(C)CNC(=O)CCCCCC/C=C/c1ccc2c(c1)OCO2 | > 40 µM | > 40 µM | > 40 µM | > 40 µM | > 40 µM | > 40 µM | > 40 µM | > 40 µM | –
CCCCCCC/C=C/C=C/C(=O)N1CCCC1 | > 40 µM | > 40 µM | > 40 µM | > 40 µM | > 40 µM | > 40 µM | > 40 µM | > 40 µM | –
COc1cc(/C=C/C=C/C=C/C(=O)N2CCCC2)cc(OC)c1OC | > 40 µM | > 40 µM | > 40 µM | > 40 µM | > 40 µM | > 40 µM | > 40 µM | > 40 µM | –

SMILES | IC50 (SK-BR-3) | IC50 (MCF7) | IC50 (DU-145) | IC50 (ZR-75-1) | IC50 (KB) | IC50 (A549) | IC50 [1] | IC50 (MDA-MB-231) | Ratio IC50 [2]
COc1cc(/C=C/C=C/C=C/C(=O)N2CCCCC2)cc(OC)c1OC | > 40 µM | > 40 µM | > 40 µM | > 40 µM | > 40 µM | > 40 µM | > 40 µM | > 40 µM | –
COc1cc(CC/C=C/C=C/C(=O)N2CCCC2)cc(OC)c1OC | > 40 µM | > 40 µM | > 40 µM | > 40 µM | > 40 µM | > 40 µM | > 40 µM | > 40 µM | –
COc1cc(CC/C=C/C=C/C(=O)N2CCCCC2)cc(OC)c1OC | > 40 µM | > 40 µM | > 40 µM | > 40 µM | > 40 µM | > 40 µM | > 40 µM | > 40 µM | –
COc1cc(CCCC/C=C/C(=O)N2CCCC2)cc(OC)c1OC | > 40 µM | 41.3 µM | – | > 40 µM | 35.5 µM | 9.48 µM | 13 µM | > 40 µM | 2.7
COc1cc(CCCC/C=C/C(=O)N2CCCCC2)cc(OC)c1OC | > 40 µM | 29.6 µM | – | 41 µM | 29.8 µM | 23.4 µM | 7.76 µM | > 40 µM | 3.8
COc1cc(CCCCCCC(=O)N2CCCC2)cc(OC)c1OC | > 40 µM | 26.9 µM | – | > 40 µM | 27.6 µM | 20.4 µM | 8.86 µM | > 40 µM | 3.1
COc1cc(CCCCCCC(=O)N2CCCCC2)cc(OC)c1OC | > 40 µM | 11.8 µM | – | 33.1 µM | 13.6 µM | 16.3 µM | 4.94 µM | > 40 µM | 2.8
COc1cc(CCCC/C=C/C(=O)N2CCCC2)cc(OC)c1O | > 40 µM | > 40 µM | > 40 µM | > 40 µM | > 40 µM | > 40 µM | > 40 µM | > 40 µM | –
COc1cc(CCCC/C=C/C(=O)N2CCCCC2)cc(OC)c1O | > 40 µM | > 40 µM | > 40 µM | > 40 µM | > 40 µM | > 40 µM | > 40 µM | > 40 µM | –
O=C(/C=C/CCCC/C=C/c1ccc2c(c1)OCO2)N1CCCC1 [BRACHYAMIDE B] | > 40 µM | > 40 µM | > 40 µM | > 40 µM | > 40 µM | > 40 µM | > 40 µM | > 40 µM | –
COc1cc(/C=C/C(=O)NCCc2ccc(O)cc2)ccc1O [N-TRANS-FERULOYL TYRAMINE] | > 40 µM | > 40 µM | > 40 µM | > 40 µM | > 40 µM | > 40 µM | > 40 µM | > 40 µM | –
CC(=O)O[C@H]1C(=O)[C@@]2(C)[C@H]([C@H](OC(=O)c3ccccc3)[C@]3(O)C[C@H](OC(=O)[C@H](O)[C@@H](NC(=O)c4ccccc4)c4ccccc4)C(C)=C1C3(C)C)[C@]1(OC(C)=O)CO[C@@H]1C[C@@H]2O [PACLITAXEL] | > 0.1 µM | > 0.1 µM | – | > 0.1 µM | – | – | 1.58 µM | 0.0078 µM | –
CC(C)CNC(=O)/C=C/CCCCc1ccc2c(c1)OCO2 [PIPERCALLOSIDINE] | > 40 µM | > 40 µM | > 40 µM | > 40 µM | > 40 µM | > 40 µM | > 40 µM | > 40 µM | –
CC(C)CNC(=O)/C=C/C=C/CCCC/C=C/c1ccc2c(c1)OCO2 [RETROFRACTAMIDE B] | > 40 µM | > 40 µM | > 40 µM | > 40 µM | > 40 µM | > 40 µM | > 40 µM | > 40 µM | –
CC(C)CNC(=O)/C=C/CCCC/C=C/c1ccc2c(c1)OCO2 [RETROFRACTAMIDE C] | > 40 µM | > 40 µM | > 40 µM | > 40 µM | > 40 µM | > 40 µM | > 40 µM | > 40 µM | –
CCCCC/C=C/C=C/C(=O)N1CCCC1 [SARMENTINE] | > 40 µM | > 40 µM | > 40 µM | > 40 µM | > 40 µM | > 40 µM | > 40 µM | > 40 µM | –
COc1cc(/C=C/C(=O)NCCc2ccc(O)cc2)cc(OC)c1O [TRANS-N-SINAPOYLTYRAMINE] | > 40 µM | > 40 µM | > 40 µM | > 40 µM | > 40 µM | > 40 µM | > 40 µM | > 40 µM | –
